# Sampled rows, rich in hits. Any-hit rate of the full collection: about 29%.
# CYP2C19 inhib: inhibitors of human CYP2C19. P33261. inhibition, % at 5 µM. hit rate 21% among 96,000. CYP2C19 Supersomes, luciferin-H EGE luminescence, 30 min;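 active means CYP2C19 inhibition above a set limit at 5 µM in the primary screen, cut at about 50% in these data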;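 further: plate controls were negative control wells for no effect and 2.5 mM tranylcypromine positive control for full effect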
# Target sequence (P33261 whole entry, looked up): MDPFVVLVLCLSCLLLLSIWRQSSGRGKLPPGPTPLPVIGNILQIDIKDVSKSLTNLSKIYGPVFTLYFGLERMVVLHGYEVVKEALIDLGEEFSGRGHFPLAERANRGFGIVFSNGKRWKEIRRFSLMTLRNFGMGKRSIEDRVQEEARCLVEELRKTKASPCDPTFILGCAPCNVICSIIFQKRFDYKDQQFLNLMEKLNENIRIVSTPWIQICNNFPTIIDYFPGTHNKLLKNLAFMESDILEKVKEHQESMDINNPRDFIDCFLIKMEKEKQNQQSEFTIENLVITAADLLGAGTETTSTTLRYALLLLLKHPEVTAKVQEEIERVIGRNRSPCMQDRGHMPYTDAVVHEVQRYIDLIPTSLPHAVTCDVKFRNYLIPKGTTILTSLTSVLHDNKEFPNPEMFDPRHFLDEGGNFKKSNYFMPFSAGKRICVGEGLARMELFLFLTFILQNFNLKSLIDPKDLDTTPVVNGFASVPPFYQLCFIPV
# tolC growth inh: blocks growth of E. coli BW25113 tolC mutant; OD615; growth inhibition, % at 10 µM (by protocol); hit rate 2.2% among 65,000;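 active means growth inhibition at or above a cutoff equal to the mean over every tested compound plus 3 SD, cut at about 60% in these data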;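 further: growth measured after 20 h incubation at 37 °C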
#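 Signal: optical density read at 615 nm; Assay system: E. coli ΔtolC::kan strain BW25113; Times: 20 h incubation with compound, 37 °C; Dosing: 10 µM final, single dose.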
# E coli WT exp: E. coli BW25113 growth inhibition, expanded screen | OD600 absorbance | growth inhibition, % at 100 µM | hit rate 0.15% among 98,000 | AID 710;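 active means growth inhibition above about 50% at one test dose, limit read from the data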;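 further: growth measured after 20 h incubation at 37 °C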
# CYP2C9 inhib: blocks human cytochrome P450 2C9; hit rate 20% among 96,000; P11712; inhibition, % at 5 µM; AID 777; CYP2C9 Supersomes, luciferin-H conversion, luminescence;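 active means blocking of liver enzyme CYP2C9 beyond about 50% at 5 µM, limit read from the data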
# CYP2C9 activ: increases human cytochrome P450 2C9 activity | hit rate 1.4% among 96,000 | recombinant CYP2C9, luciferin-H conversion, luminescence; stronger effect = higher value; factor 1 = untreated enzyme, 0 = blocked | P11712 | activation factor at 5 µM;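 active means activation factor of 2 or more for CYP2C9 at a 5 µM dose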;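 further: 0 = sulfaphenazole-blocked wells and 1 = vehicle-only wells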
# CYP2C19 act: increases human CYP2C19 enzyme activity | P33261 | recombinant CYP2C19, luciferin-H EGE luminescence; stronger effect = higher value; 0 = fully inhibited enzyme, 1 = untreated enzyme | activation factor at 5 µM | 96,000 tested, under 10 active;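 active means activation factor of at least 2 at 5 µM in the primary screen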;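 further: 0 = wells with 2.5 mM tranylcypromine and 1 = vehicle-only wells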
# An asterisk follows results filed as active; · = no result given.
SMILES,CYP2C19 inhib,tolC growth inh,E coli WT exp,CYP2C9 inhib,CYP2C9 activ,CYP2C19 act
COCCN(C(=O)Cn1nnc2ccccc21)C(C(=O)NC1CCCC1)c1cccc(OC)c1OC (stereo not given),7.3,-14.1,-1.0,16.0,0.8,0.9
CCOc1nc(C)ccc1-c1noc(-c2ccncc2)n1,·,1.6,7.0,·,·,·
COc1ccc(-c2nc3n(n2)C(c2cccnc2)C(C(N)=O)=C(C)N3)cc1 (stereo not given),·,-13.3,10.0,·,·,·
O=C(COc1ccc2ccccc2c1Br)Nc1ncn[nH]1,56.5*,-2.0,5.0,9.4,0.9,0.4
Cc1noc(C)c1CSCC(=O)N1CCN(c2ccc(F)cc2)CC1,62.7*,-4.0,2.0,45.9,0.5,0.4
OCCNc1nc(SCc2ccccc2)nc2sc3c(c12)CCC3,46.6,·,-17.0,67.6*,0.3,0.5
OCC#CCSc1nnc(-c2ccc(Br)cc2)o1,59.6*,-0.2,7.0,24.5,0.8,0.4
CCCC(=NCc1ccccc1)C1=C(O)C(C(=O)OC)C(C)(C)CC1=O (stereo not given),92.8*,·,5.0,63.6*,0.4,0.1
CCOC(=O)CN1CCc2c(C)nc3c(-c4ccc(OC)c(OC)c4)cnn3c21,-5.9,·,-2.0,12.9,0.9,1.1
CCOC(=O)Cc1csc(NC(=S)NC(=O)c2ccccc2C)n1,5.3,·,-4.0,49.2,0.5,0.9
CCOc1nc2ccccc2nc1C,-8.3,·,6.0,-4.4,1,1.1
O=C(CN1CCCC1=O)NC1(C(F)(F)F)NC(=O)N(Cc2ccccc2)C1=O (stereo not given),-17.2,-6.8,-1.0,-4.2,1,1.2
COc1ccccc1-c1nnc(NC(=O)c2ccc(S(=O)(=O)N(C)Cc3ccccc3)cc2)o1,·,95.4*,-13.0,·,·,·
COc1ccccc1C(=O)Nc1nnc(-c2ccc3c(c2)CCCC3)o1,75.1*,97.8*,-10.0,-106.8,2.1*,0.2
Cc1ccc2cc(COC(=O)C3CCCO3)c(=O)[nH]c2c1 (stereo not given),0.4,·,-5.0,3.6,1,1
COc1ccc(CCNc2nc(N3CCCCC3)nc(N3CCCCC3)n2)cc1OC,81.9*,35.0,-15.0,72.1*,0.3,0.2
CCSc1nc2ccccc2n1CC(=O)N1CCCCC1,22.6,-26.8,-3.0,-4.0,1,0.8
O=C(COC(=O)c1cccc(Oc2ccccc2)c1)NCc1ccco1,14.3,·,0.0,24.6,0.8,0.9
CC(NS(=O)(=O)c1ccccc1)C(N)=O (stereo not given),-5.0,-14.0,3.0,-23.0,1.2,1.1
Cc1cccc(NC(=O)c2cc3c(n(-c4ccccc4)c2=O)CCCC3=O)n1,18.9,-15.9,-4.0,50.3*,0.5,0.8
COc1ccc(-c2nc3ccccc3[nH]2)cc1,64.6*,·,24.0,35.1,0.6,0.4
CCOc1ccccc1N1CC(C(=O)Nc2ccc(C(=O)O)cc2)CC1=O (stereo not given),3.9,-8.9,3.0,2.8,1,1
COc1cc(C2SCC(=O)N2CCCN(C)C)cc(OC)c1OC (stereo not given),-17.0,·,-2.0,5.4,0.9,1.2
CC1CCCCN1C(=O)CSc1ccc(-c2ccc(F)cc2)nn1 (stereo not given),60.9*,18.7,-5.0,34.9,0.7,0.4
O=C(NCCN1CCOCC1)c1cnn2c(-c3ccccc3)cc(-c3ccccc3)nc12,57.3*,·,-2.0,36.0,0.6,0.4
SMILES,CYP2C19 inhib,tolC growth inh,E coli WT exp,CYP2C9 inhib,CYP2C9 activ,CYP2C19 act
COC(=O)c1nnc(-c2ccccc2)nc1OC,8.9,·,-5.0,9.9,0.9,0.9
CCc1ccc(NC(=O)CCS(=O)(=O)c2cccc3nsnc23)cc1,87.3*,·,12.0,84.7*,0.2,0.1
Cc1cccc(OCc2nnc(SCC(=O)Nc3sc(C)c(C)c3C#N)n2C)c1,11.9,-20.1,-18.0,38.5,0.6,0.9
O=S(c1ccc2ccccc2c1)c1cnns1 (stereo not given),74.7*,·,6.0,-3.4,1,0.3
CC(C)(C)CC(=O)Nc1ccc(Nc2ccccc2)cc1,13.4,·,18.0,39.0,0.6,0.9
O=C1c2cccnc2C(=O)N1c1cccc(-c2nc3ccccc3o2)c1,3.0,16.9,6.0,-5.7,1.1,1
COc1ccccc1CN1C(=O)C2CC=CCC2C1=O (stereo not given),30.4,-2.3,3.0,-17.4,1.2,0.7
CC(=O)c1c(C)cc(C)c(CSc2nc(C)cc(=O)[nH]2)c1C,-1.0,4.2,·,26.4,0.7,1
CN(C(=O)NC(=O)C1=C(N2CCOCC2)/C(=C/c2ccccc2)CC1)S(C)(=O)=O,19.0,2.2,-14.0,5.5,0.9,0.8
N#CCCN(C(=O)CSc1ccc2c(c1)OCCO2)c1ccccc1,92.8*,-0.3,-3.0,55.9*,0.4,0.1
CCCc1[nH]nc2c1C1(C(=O)N(CC)c3ccccc31)C(C#N)=C(N)O2 (stereo not given),30.5,11.7,-3.0,7.7,0.9,0.7
CCCCCCC/C(C)=N/NC(=O)CC(=O)NCCc1ccccc1,22.7,·,-3.0,64.9*,0.4,0.8
CCOC(=O)c1cnn(-c2cc(Oc3ccccc3C)ncn2)c1N,12.2,·,-5.0,14.0,0.9,0.9
COC(=O)CSc1nnc(-c2ccncc2)o1,3.1,-11.0,1.0,-12.4,1.1,1
COC(CNC(=O)c1cc(C)nn1-c1ccccc1)OC,6.0,·,8.0,6.8,0.9,0.9
COCCN(C(=O)Cc1cccs1)C(C(=O)NCc1ccc(OC)cc1)c1ccc(C(C)C)cc1 (stereo not given),48.1,·,-15.0,68.7*,0.3,0.5
Cc1ccccc1C1NS(=O)(=O)N=C1N (stereo not given),0.7,·,-3.0,12.4,0.9,1
O=C(Nc1ccccc1F)c1ccc(S(=O)(=O)NCC2CCCO2)cc1 (stereo not given),-1.4,-15.0,-2.0,9.2,0.9,1
O=C(NCc1nc(-c2ccccc2)no1)c1ccc(Br)o1,71.9*,22.7,23.0,5.2,0.9,0.3
O=C(CCC(=O)N1CCN(S(=O)(=O)c2ccc(Cl)cc2)CC1)NC1CCCc2ccccc21 (stereo not given),46.8,·,-7.0,28.2,0.7,0.5
O=C(NCCCn1ccnc1)c1ccncc1,44.9,-9.8,1.0,56.7*,0.4,0.6
Cc1cnn(CCC(=O)NNC(=S)Nc2cccc(Cl)c2)c1,2.4,·,2.0,-0.2,1,1
CC1(C)CC(=O)C2=C(C1)OC(N)=C(C#N)C2CCc1ccccc1 (stereo not given),·,1.2,2.0,·,·,·
CCCCn1ccnc1C(=O)c1cc(S(=O)(=O)N2CCOCC2)ccc1C,60.1*,·,2.0,69.3*,0.3,0.4
CNC(=O)c1cc2cc(OC)ccc2n1CCN(Cc1ccccc1)Cc1ccccc1,91.9*,·,-3.0,67.1*,0.3,0.1

# Screens deposited in PubChem BioAssay by several laboratories.
